The whole screen tested about 320,000 compounds, of which about 200 (0.062%) were called active.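 Rule for the calls: active = activation above that plate's cutoff, the mean activation of tested compounds plus 3 SD (cut at about 6.6% in these data, passing the limit was not always enough); inactive = the rest.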 This excerpt belongs to a sample that is enriched for actives.
molecular target: Oxytocin receptor (Homo sapiens) (UniProt P30559); test: enhancers of oxytocin-evoked OXTR calcium signal – fluorescence, CHO-OTR cells, Fluo-8 calcium, primary screen (AID 2445); settings: Fluo-8 calcium fluorescence, potentiator mode, at 3 µM, stronger effect = higher value, 0% = oxytocin EC15, 100% = EC100;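 note: 100% uses oxytocin at 75 nM as the full agonist control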
Sequence (P30559 whole entry, looked up): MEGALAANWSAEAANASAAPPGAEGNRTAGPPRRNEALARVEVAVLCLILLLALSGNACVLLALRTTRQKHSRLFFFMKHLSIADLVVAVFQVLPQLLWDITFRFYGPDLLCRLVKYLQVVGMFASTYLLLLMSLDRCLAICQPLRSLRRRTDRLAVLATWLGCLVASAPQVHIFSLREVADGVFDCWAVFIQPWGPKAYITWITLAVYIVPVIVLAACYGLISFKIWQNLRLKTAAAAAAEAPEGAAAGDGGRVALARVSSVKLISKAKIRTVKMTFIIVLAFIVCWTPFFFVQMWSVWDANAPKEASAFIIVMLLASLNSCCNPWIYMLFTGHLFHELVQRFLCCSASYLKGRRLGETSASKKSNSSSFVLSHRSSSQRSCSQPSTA
Method in brief: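 Replication – single well per compound, singlicate · Assay system – CHO cell line stably expressing human OTR · Timing – 6 min pre-incubation, 100 s read · Measure – normalized max/min fluorescence ratio, % activation · Doses – 3.0 µM, one dose · Detection – Fluo-8 calcium dye fluorescence · Probe or stimulus – oxytocin near EC15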

activation, active:
CCCCn1c(N)c(N2CCOCC2)c(=O)n(CC(=O)NCCc2ccccc2)c1=O 14.8%, CNc1nnc(-c2ccco2)s1 11.7%

activation, inactive:
CC1CCCCC12NC(=O)N(CC(=O)Nc1ccc(S(=O)(=O)Nc3ncccn3)cc1)C2=O (stereo unspecified) 1.55%, COc1cccc(N2CCN(c3ccc4nnc(CCC(=O)N5CCN(C)CC5)n4n3)CC2)c1 -0.01%, COc1ccc([C@H]2[C@H](C(C)=O)N3N=Cc4ccccc4C3C23C(=O)OC(C)(C)OC3=O)cc1 (stereo partly specified) -5.56%, Cc1cc(C)c2c(c1)c(C)cc1nnc(SCC(=O)NCc3ccco3)n12 -0.06%, C[C@H](NC(=O)c1nc[nH]c1C(=O)N[C@@H](C)C(=O)OC(C)(C)C)C(=O)OC(C)(C)C -3.66%, O=C(Nc1ccc2c(c1)OCO2)C1CC(c2c(F)cccc2Cl)=NO1 (stereo unspecified) -1.98%, COc1ccc(CCNC(=O)CCc2cn(C)c3ccccc23)c(OC)c1 -6.44%, Cc1ccc(CS(=O)(=O)CCC(=O)NC2CC2)cc1 0.82%, Cc1cccc(NC(=O)Cn2c(=O)n(Cc3ccccc3)c(=O)c3c(C)c(C)sc32)c1 -5.82%, O=C(COc1cc(Cl)c(Cl)cc1Cl)NC(=O)NC1CCCC1 2.91%, Cc1ccccc1-c1cc(C(=O)NCc2cccs2)n(CC2CC(c3cccnc3)=NO2)n1 (stereo unspecified) -4.56%, COc1ccc(SCc2noc(C(=O)NCC3CCCO3)c2C(=O)O)cc1 (stereo unspecified) 3.88%, O=C(NCc1ccc(Cl)cc1)C(=O)NCC1CCCN1S(=O)(=O)c1cccs1 (stereo unspecified) -5.47%, CC(=O)c1ccc(OCC(O)CN2CCN(S(=O)(=O)c3cccc(Br)c3)CC2)cc1 (stereo unspecified) -10.6%, Cc1ccc(N2C(=O)SC(N(CC(=O)O)c3ccc(C)cc3)C2=O)cc1 (stereo unspecified) -15.1%, O=C(Nc1ccccc1C(=O)N1CCOCC1)c1ccc(Cl)cc1 -4.35%, CS(=O)(=O)Nc1ccccc1C(=O)OCC(=O)NC1CC1 -5.14%, COc1cc(OC)c(C(=O)OC(C)C(=O)Nc2cc(C(F)(F)F)ccc2Cl)cc1OC (stereo unspecified) -8.37%, O=C(C1CCN(C2CCN(Cc3cccc4c3OCO4)CC2)CC1)N1CCOCC1 -0.07%, CSc1ncccc1C(=O)OCc1ccc(Br)cc1 -14.7%, COc1ccc2[nH]c(=O)c(CN(Cc3cccnc3)S(=O)(=O)c3ccccc3F)cc2c1 -13.1%, COc1ccc(-c2nc3cnccn3c2NC2CCCCC2)cc1-c1cccc(Cl)c1 -2.33%, C/C(=N\NC(=O)c1ccc(C)cc1)C1C(=O)c2ccccc2C1=O -16.2%, CCc1ccnc(NS(=O)(=O)c2ccc3c(c2)OCCO3)c1 -3.79%, Cc1cc(C)cc(N(CC(=O)NC2CCCC2)C(=O)CCC(=O)Nc2cc(C)on2)c1 -12.7%, Cc1nc(NCc2ccccc2)c(C(N)=O)c2c1COC(C)(C)C2 -7.89%, O=C(Nc1ccc(F)cc1)C1CCN(C(=O)c2ccc([N+](=O)[O-])cc2)CC1 -7.48%, CCS(=O)(=O)n1nc(-c2ccccc2)nc1SCc1ccccc1 0.8%, Cc1c(CN2CCC(CO)(CCOc3ccccc3)CC2)[nH]c2ccc(Cl)cc12 -15%, Cc1c(-c2nn(C)c(=O)c3ccccc23)oc2ccc(F)cc2c1=O -8.96%, COc1ccc(C[C@H]2CN3C(=NC[C@H]3C)N2CCNC(=O)CCC2CCCCC2)cc1 3.05%, C=CCOC(=O)C1=C[C@@H](c2ccc3c(c2)OCO3)C[C@@H](OCCCCO)O1 -0.78%, COc1ccc(OCC(=O)Nc2nnc(-c3ccco3)s2)cc1 -4.78%, CN(Cc1ccccc1Cl)C(=O)C1CCC(=O)N(CCc2cccc(F)c2)C1 (stereo unspecified) 5.76%, OC(COc1ccc(F)cc1Cl)CN1CCc2ccccc2C1 (stereo unspecified) -6.27%, O=C(NCc1ccccc1)C1CCN(C(=O)Cc2ccccc2)CC1 -0.95%, CC(C)N(Cc1ccccc1)C(=O)COC(=O)c1cnccn1 -12.7%, COc1ccc(S(=O)(=O)N2CCOC2CNC(=O)C(=O)NCc2ccncc2)cc1C (stereo unspecified) 2.91%, CCOc1ccccc1Nc1nnc(SCC(=O)NCC2CCCO2)s1 (stereo unspecified) 0.07%, Cc1ccccc1Cn1c2ccccc2c2cnn(CC(=O)NCc3ccco3)c(=O)c21 1.81%, OCCN1CCOCCOCCN(CCO)CCN(CCO)CC1 -14%, CCOc1ccc(-c2c(C)n([O-])c3c([n+]2=O)CCCC3)cc1 -2.39%, Cc1ccc(S(=O)(=O)N(CCCN(C)C)Cc2ccc3c(c2)OCO3)cc1 -1.86%, N#Cc1c(NC(=O)C2CCCO2)sc2c1CCCCC2 (stereo unspecified) -9.34%, Cc1ccc(Cl)cc1NC(=O)CN1CCN(S(=O)(=O)N2CCOCC2)CC1 -9.03%, CCOc1cc(C2/C(=C(/O)c3ccc(S(=O)(=O)N4CCCCC4)cc3)C(=O)C(=O)N2CCOC)ccc1O (stereo unspecified) -8.45%, O=C(Cn1cc(C(F)(F)F)ccc1=O)Nc1ccc2c(c1)OCCO2 2.63%, Cc1cc(NC(=O)Nc2c[nH]c(=O)[nH]c2=O)ccc1Br -3.04%, Cn1cccc1C(=O)N1CCc2ccccc2C1 -4.4%, O=C1CC(c2c(F)cccc2Cl)C(n2cncn2)C(O)=C1C1NCCc2ccccc21 (stereo unspecified) 2.91%, Cc1cccn2c(=O)nc(SCC(=O)NCc3ccccc3Cl)nc12 -9.43%, Cn1c(N)c(C(=O)COC(=O)c2ccccc2NCc2ccco2)c(=O)n(C)c1=O -14.4%, NC(=O)C1CC(=O)N(c2ccc(OCC(=O)NCc3ccccc3)cc2)C1 (stereo unspecified) 2.9%, CC(C)Cn1c(CN(Cc2ccccc2)Cc2ccccc2)nc2c1c(=O)n(C)c(=O)n2C -4.31%

Reference: PubChem BioAssay AID2445 (The Scripps Research Institute Molecular Screening Center, 2010)
